The source of these data is PMC3831721 (Indian Journal of Pharmaceutical Sciences, 2013).

The subject of this assay is Sprague Dawley rats. Description: Antiinflammatory activity, carrageenan hind paw edema method. The class given is in vivo. The note with it: rat, oral, equivalent to 20 mg/kg. The method, boiled down: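 Sprague Dawley rats (100-200 g), six per group (3 male, 3 female). Test compound given orally in 1% sodium CMC suspension, equivalent to 20 mg/kg; controls received 1% CMC only. After 30 min, 0.1 ml 1% w/v carrageenan in normal saline injected into the right hind paw plantar surface. Paw volume measured by plethysmometer before dosing and at 0.5, 1, 2, 4 and 6 h. %inhibition = (1−Vt/Vc)×100, using mean relative volume change.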
(In general: The carrageenan paw model is a standard test of acute inflammation.)

With `CCc1cccc2c3c([nH]c12)C(CC)(CC(=O)O)OCC3` (racemic) [EC, (RS)-2-(1,8-Diethyl-4,9-dihydro-3H-pyrano[3,4-b]indol-1-yl) acetic acid], the “Antiinflammatory activity (6 h) Inhibition of edema (%)” value is reported as 81.9%.
